Source: PubChem BioAssay
Only some compounds are listed: those with a hit (about 1.5% of all), similar ones and a draw of the others.
VLA-4 inh: inhibition in a human VLA-4 binding assay; actives 0.2% (n = 330,000); inhibition, % (about 7 µM as worked out from the volumes in the protocol); VLA-4 expressing cells, ligand binding flow cytometry; P13612; in the data active = inhibition above about 50%
Target sequence (P13612 whole entry, looked up): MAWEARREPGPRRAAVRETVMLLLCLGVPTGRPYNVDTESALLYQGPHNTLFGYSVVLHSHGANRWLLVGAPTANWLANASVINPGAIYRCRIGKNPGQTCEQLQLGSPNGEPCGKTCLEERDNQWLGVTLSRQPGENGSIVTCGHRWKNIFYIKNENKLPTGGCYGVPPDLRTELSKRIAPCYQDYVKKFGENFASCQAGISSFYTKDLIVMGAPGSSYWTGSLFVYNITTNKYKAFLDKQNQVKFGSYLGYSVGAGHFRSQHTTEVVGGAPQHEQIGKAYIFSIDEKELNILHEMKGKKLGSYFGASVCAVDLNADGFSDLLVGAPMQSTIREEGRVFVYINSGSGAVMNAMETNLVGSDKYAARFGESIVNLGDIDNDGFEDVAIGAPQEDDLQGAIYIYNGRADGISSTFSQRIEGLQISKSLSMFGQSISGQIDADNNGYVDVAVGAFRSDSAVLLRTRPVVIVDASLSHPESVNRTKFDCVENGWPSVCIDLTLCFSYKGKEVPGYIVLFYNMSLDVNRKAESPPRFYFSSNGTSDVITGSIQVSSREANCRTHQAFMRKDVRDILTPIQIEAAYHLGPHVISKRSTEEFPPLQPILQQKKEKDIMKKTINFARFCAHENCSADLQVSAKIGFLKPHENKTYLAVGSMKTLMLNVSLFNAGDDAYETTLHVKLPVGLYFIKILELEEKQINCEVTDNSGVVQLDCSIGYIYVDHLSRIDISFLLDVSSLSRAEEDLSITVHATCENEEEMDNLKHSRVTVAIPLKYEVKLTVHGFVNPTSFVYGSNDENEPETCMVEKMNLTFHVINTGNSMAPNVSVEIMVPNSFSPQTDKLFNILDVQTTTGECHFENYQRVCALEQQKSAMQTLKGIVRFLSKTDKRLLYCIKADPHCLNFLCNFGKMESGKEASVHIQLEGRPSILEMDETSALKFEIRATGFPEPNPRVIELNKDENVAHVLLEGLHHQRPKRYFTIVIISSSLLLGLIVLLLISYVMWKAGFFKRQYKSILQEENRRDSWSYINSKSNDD
CHT inh: inhibits the human high affinity choline transporter; B-score at 10 µM; AID 488975; Q9GZV3; CHT-expressing cells, membrane potential dye, choline response; hits give low values; actives 0.86% (n = 310,000);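 active = B-score over 3 SD under the library average, and starting fluorescence ratio not unusually high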;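 also: choline stimulus applied at its EC90 after an EC20 pre-addition; B-score computed on integrated fluorescence ratio after choline addition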
T cell HTS: T cell immune modulation candidate | AID 2052 | actives 0.068% (n = 330,000) | response (vesicle binding), % at 7 µM | 2C CD8+ T cell-vesicle binding, flow cytometry; hits give low values;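 active = response, share of CD8 T cells binding vesicles, and their 90th percentile fluorescence all below set limits, cut at about 80% in these data, passing the limit was not always enough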;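 also: values below 100% mean blocked vesicle binding to the CD8+ T cells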
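Material: murine 2C transgenic CD8+ T lymphocytes / Also added: QL9-peptide-loaded Drosophila micro-vesicles bearing Ld, ICAM-1 and B7-1 / Schedule: binding step 1.5 h, 37 °C, antibody labelling 20 min, ice / Signal: flow cytometry, PE anti-B7-1 (FL2) versus Alexa647 anti-CD8 (FL8), PFA-fixed / Evaluation: percent CD8+ FL2 mean versus row control / Benchmarks: naked versus QL9-loaded vesicles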
CHT PAM: human CHT allosteric activation | Q9GZV3 | CHT-expressing cells, membrane potential dye, choline EC20; hits give high values; LV-AA mutant CHT in HEK293 cells | B-score at 10 µM | actives 0.49% (n = 310,000) | AID 488977;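 active = initial fluorescence not abnormally high and integrated response B-score, plate-corrected, over 3 SD above library mean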
CHT inh conf: human CHT inhibition, confirmatory screen; CHT activity remaining % of control (hits give low values), % at 10 µM; actives 70% (n = 2,400); CHT-expressing cells, choline membrane potential dye; LV-to-AA substituted CHT, HEK293 cells; shares compounds with CHT inh;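 active = choline transporter activity left, mean of duplicates at 10 µM, below buffer-only control mean minus 3 SD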;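 also: depolarization triggered by choline at its EC90 following an EC20 pre-addition; 0% = hemicholinium-3 full block and 100% = buffer-only control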
HEK293 CHT ctr: CHT inhibitor counter-screen hit in parental HEK293 cells | AID 493222 | shares compounds with CHT inh | actives 4% (n = 2,400) | membrane potential dye, choline response; active = decrease or increase beyond buffer ±3SD | membrane potential ratio readout (active if shifted either direction beyond buffer ±3SD; no single direction) at 10 µM;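 also: parental cells lack the transporter so any hit is non-specific; ratio is peak minus trough fluorescence over baseline after EC90 choline challenge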
* = called active by the depositor; i = inactive; · = no result shown.

SMILES	VLA-4 inh	CHT inh	T cell HTS	CHT PAM	CHT inh conf	HEK293 CHT ctr
CC1CCCC(C)N1CCCNC(=O)CN1C(=O)c2cccnc2Oc2ccc(Cl)cc21 (centres undefined)	-23	-7.1*	i	i	19%*	i
COc1cc2c(cc1OC)C(c1ccccc1)N(C(=O)c1ccccc1)CC2 (centres undefined)	4	i	394	i	·	·
c1ccc(CCc2nn3c(Cc4ccccc4)nnc3s2)cc1	-6	-5.4*	415	i	56%*	i
CC(NS(=O)(=O)OCC(Cl)(Cl)Cl)c1ccc(Br)cc1 (centres undefined)	-4	-5.2*	734	i	67%*	i
CCn1c(SCC(=O)N2CCCc3ccccc32)nc2cccnc21	6	i	293	i	·	·
CCc1ccc(NC(=O)c2cnc(SC)nc2C)cc1	3	i	152	i	·	·
O=C(NC(=S)NNC(=O)c1cccs1)c1ccc(Br)o1	14	-7.5*	233	i	43%*	i
COc1ccccc1-n1cc(-c2ccccc2)c2c(=S)nc[nH]c21	-4	i	353	i	·	·
O=C(Cn1ncc2c1-c1ccccc1OC2)N(Cc1ccco1)C1CCCCC1	0	-4.9*	584	i	i	i
CC1=C(C(=O)OCC(Cl)(Cl)Cl)N2C(=O)C(NC(=O)Cc3ccccc3)C2SC1 (centres undefined)	0	-12*	228	i	i	i
O=C(NNc1c(Cl)cccc1Cl)c1ccno1	14	i	109	i	·	·
COc1ccc(C(=O)NNC(=O)c2cccs2)cc1S(=O)(=O)N1CCOCC1	15	·	256	·	·	·
S=c1[nH]nc(-c2ccccn2)n1/N=C/c1cccc(Cl)c1	22	-5.7*	254	i	i	i
CCCCOc1ccc(C(=O)NCC(=O)NCCOc2ccccc2OC)cc1	7	·	436	·	·	·
O=[N+]([O-])c1ccc(Sc2ccccc2Cl)nc1	10	i	460	i	·	·
O=[N+]([O-])c1ccc(Sc2ncc3ccccn23)nc1	7	-13*	294	i	7.7%*	i
CC(=O)Nc1ccccc1C(=O)N1CCN(Cc2ccc3c(c2)OCO3)CC1	5	i	210	i	·	·
Clc1c(-c2nnc3n2CCC3)sc2ccccc12	2	i	376	i	·	·
Cc1cc(=O)oc2cc(NC(=O)c3ccc(OC(F)F)cc3)ccc12	-2	i	289	i	·	·
CC(C)c1ccc(/C=C(\NC(=O)c2ccccc2)C(=O)NCCCn2ccnc2)cc1	25	-8.2*	310	i	23%*	i
C=C(C)CSc1nnc(CCCCCNC(=O)OC(C)(C)C)o1	11	-6*	968	i	68%*	i
CCOc1ccc(NC(=O)CN(C)S(=O)(=O)c2ccc(-c3ccc(=O)[nH]n3)s2)cc1	3	i	261	i	·	·
CCOc1ccc(CCNC(=O)CCC(=O)N2CCOc3ccccc32)cc1OCC	-8	i	589	i	·	·
O=C(Nc1nc(-c2cccs2)c(C(=O)C(F)(F)F)s1)c1ccco1	-4	-5.2*	642	i	i	i
CN(C)CCOC(=O)Cc1ccc(Cl)cc1	12	-10*	642	i	63%*	i
COc1cccc(/C=N/NC(=O)Cn2cnc3c2c(=O)n(C)c(=O)n3C)c1OC	-8	i	76	i	·	·
